Screening data: PubChem, several laboratories
Shown are actives, neighbours in structure and some others; about 1.3% of the full set was active somewhere.
procasp3 activ: activators of human procaspase-3 D3A mutant, primary screen, biochemical, absorbance, PC-3 D3A mutant, single concentration; Caspase-3 (Homo sapiens), P42574; recombinant procaspase-3 D3A, Ac-DEVD-pNA absorbance 405 nm; activation, % at 8.5 µM; actives 0.11% (n = 330,000);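 active = activation above the mean of all tested compounds plus 3 SD, cut at about 21% in these data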;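 also: 0% = DMSO alone and 100% = DMSO wells spiked with extra 5 µM PC-3 D3A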
Target sequence (P42574 whole entry D9A/D28A/D175A): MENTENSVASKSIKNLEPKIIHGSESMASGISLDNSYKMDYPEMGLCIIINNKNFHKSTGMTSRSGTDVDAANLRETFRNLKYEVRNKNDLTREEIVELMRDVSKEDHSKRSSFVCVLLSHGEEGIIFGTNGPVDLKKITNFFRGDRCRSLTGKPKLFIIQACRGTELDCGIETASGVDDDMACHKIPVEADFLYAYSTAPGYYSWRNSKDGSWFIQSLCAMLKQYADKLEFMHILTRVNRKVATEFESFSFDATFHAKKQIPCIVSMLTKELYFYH
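Evaluation: percent activation relative to control range; Material: Procaspase-3 D3A mutant, all three cleavage aspartates alanine; Compound: single dose, 8.5 µM nominal compound, 0.8% DMSO; Replication: one well per compound; Signal: absorbance at 405 nm, 0 and 120 min; Schedule: 1 h preincubation plus 2 h reaction at 25 °C.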
VLA-4 inh: inhibition in human VLA-4 binding assay, primary screen, VLA-4 allosteric modulator project, MLPCN library, flow cytometry, VLA-4 expressing cells; Integrin alpha-4 (Homo sapiens), P13612; ligand binding flow cytometry; inhibition, % (about 7 µM as worked out from the volumes in the protocol); actives 0.2% (n = 330,000); in the data active = inhibition above about 50%
procasp7 counter: procaspase-7 activators, primary screen, counter-screen for procaspase-3 activator project, biochemical, absorbance, HTS, human. activation, % at 8.5 µM. actives 0.093% (n = 330,000). AID 463210, 2010. recombinant procaspase-7, Ac-DEVD-pNA absorbance 405 nm; D23A/D198A/D206A triple mutant, cannot self-cleave; scale: DMSO 0, 5 µM enzyme 100;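 active = percent activation above the screen-wide mean plus 3 SD, cut at about 25% in these data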
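signal = Epi-absorbance of released pNA at 405 nm, two timepoints | assay system = Uncleavable procaspase-7 mutant enzyme | reagent = Ac-DEVD-pNA substrate, 400 µM as added | times = 1 h enzyme–compound preincubation and 2 h substrate reaction, both 25 °C | benchmarks = low DMSO alone, high DMSO plus 5 µM PC-7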
GRK2 aptamer HTS: compounds blocking aptamer binding on GRK2 – biochemical, human GRK2, bead flow cytometry, HTS, primary screen. Beta-adrenergic receptor kinase 1 (Homo sapiens), P25098. FAM-aptamer displacement from GRK2. inhibition of aptamer binding, % at 10 µM. actives 0.59% (n = 330,000);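 active = inhibition of aptamer binding above 40%, roughly 3 SD of noise, on plates passing a quality check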;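 also: median bead fluorescence of bound FAM aptamer so fluorescent compounds give negative values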
JMJD2C inh: inhibitors of GASC-1 histone demethylase, primary screen, biochemical, fluorescence, DELFIA europium; GST-JMJD2C(1-420) H3K9me3 demethylation; Lysine-specific demethylase 4C (Homo sapiens), Q9H3R0; AID 2099, 2009; actives 0.069% (n = 330,000); inhibition, % at 2.35 µM;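 active = more than half of a compound's replicate wells show inhibition beyond 50%, single wells judged on their own value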;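 also: signal counts dimethyl H3K9 product captured on neutravidin plate; 0% = median of DMSO wells and 100% = 0.3 times that DMSO median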
Lipid droplet: inhibitors of hepatocyte lipid droplet formation, primary screen, imaging, high-throughput imaging, BODIPY stain; AML12 mouse hepatocytes, oleate lipid droplets; inhibition, % at 6.5 µM; actives 0.4% (n = 240,000); AID 1656, 2009;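 active = lipid droplet intensity inhibited by at least 50%, with more than 500 cells counted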
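Material: mouse AML12 hepatocyte cell line, fixed after treatment; Timing: compound with oleate, overnight; Technique: high-content imaging of BODIPY-stained droplets and DAPI nuclei; Probe or stimulus: oleate, 100 µM final; Dosing: compound at 6.5 µM only.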
GRK2 inh confirm: GRK2 aptamer-displacing inhibitors, retest, confirmation, biochemical, cherry pick 1, bead flow cytometry | actives 4% (n = 2,000) | bead-bound GRK2, FAM-aptamer displacement | shares compounds with GRK2 aptamer HTS | aptamer displacement, % at 10 µM;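 active = aptamer displacement above 40%, near three times the noise of non-fluorescent compounds, on plates passing quality checks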;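 also: negative values mostly reflect intrinsic compound fluorescence rather than true enhancement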
Aptamer quench SP: aptamer fluorescence quenching in GRK2 counter-screen. shares compounds with GRK2 aptamer HTS. Carboxyfluorescein RNA aptamer on beads, flow cytometry quenching; stronger effect = lower value. fluorescence response (% of DMSO), % at 10 µM. 2,000 tested, under 10 active. AID 504580;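 active = compounds that quench the bead-bound fluorescent RNA probe, cutting fluorescence to under half of the solvent control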;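 also: counterscreen run without GRK2 so only probe quenching by compound is measured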
Starred values were filed as active, the others as inactive.

How did COc1ccc(C=NNc2ccc(S(=O)(=O)Nc3ccccc3C(=O)O)cc2[N+](=O)[O-])c(OC)c1 do in these assays?
procasp3 activ: 1.8; VLA-4 inh: 10.5; procasp7 counter: -2.9; GRK2 aptamer HTS: 4.0; JMJD2C inh: 26.3

What do the screens show for `O=C(c1cccc(F)c1)N1CCc2ccccc2C1`?
procasp3 activ: 2.4; VLA-4 inh: -2.5; procasp7 counter: 10.8; GRK2 aptamer HTS: 0.0; JMJD2C inh: 1.8; Lipid droplet: -26.1

What do the screens show for `COc1cc(NC(=O)c2ccccc2-n2cnnn2)cc(OC)c1`?
procasp3 activ: 12.1; VLA-4 inh: 2.3; procasp7 counter: 12.8; GRK2 aptamer HTS: 1.0; JMJD2C inh: 2.8

Results for Cc1cccn2c(=O)c(C(=O)NC3CCCCC3)c(O)nc12 ?
procasp3 activ: 4.8; VLA-4 inh: -16.4; procasp7 counter: -2.5; GRK2 aptamer HTS: 0.0; JMJD2C inh: -0.8; Lipid droplet: 23.2

What do the screens show for `CN1CCN(/N=C/c2ccc(-c3ccccc3)cc2)CC1`?
procasp3 activ: 6.0; VLA-4 inh: 8.5; procasp7 counter: -0.6; GRK2 aptamer HTS: 0.0; JMJD2C inh: 36.3; Lipid droplet: 4.1

What do the screens show for `O=C1C(=O)c2ccc(-c3ccccc3)cc2-c2ccccc21`?
procasp3 activ: -12.8; VLA-4 inh: 15.4; procasp7 counter: 5.2; GRK2 aptamer HTS: 66.0*; JMJD2C inh: 3.9; Lipid droplet: -20.0; GRK2 inh confirm: 14.6; Aptamer quench SP: 104.7

Results for CCOC(=O)c1ccc2nc(NC(C)=O)sc2c1 ?
procasp3 activ: 4.0; VLA-4 inh: -4.2; procasp7 counter: 11.9; GRK2 aptamer HTS: 0.0; JMJD2C inh: -13.1; Lipid droplet: 2.5

How did O=C(COC(=O)CNC(=O)c1ccc([N+](=O)[O-])o1)Nc1ncc(Cl)cc1Cl do in these assays?
procasp3 activ: 0.8; VLA-4 inh: 3.0; procasp7 counter: 2.9; GRK2 aptamer HTS: 55.0*; JMJD2C inh: -12.9; GRK2 inh confirm: -0.6; Aptamer quench SP: 99.1

What do the screens show for `Cc1cc(C(=O)NCCc2ccc(Cl)cc2)c2ccccc2n1`?
procasp3 activ: 5.2; VLA-4 inh: -6.0; procasp7 counter: -7.4; GRK2 aptamer HTS: 0.0; JMJD2C inh: -4.6

Results for COC(=O)c1ccc(COc2ccc(C(=O)c3ccccc3)cc2)o1 ?
procasp3 activ: 5.8; VLA-4 inh: 3.8; procasp7 counter: 0.4; GRK2 aptamer HTS: 10.0; JMJD2C inh: 7.0; Lipid droplet: -0.7

Results for Cc1ccc(NC(=O)c2cccc(OCc3c(C)noc3C)c2)cc1 ?
procasp3 activ: 4.4; VLA-4 inh: -3.6; procasp7 counter: -0.1; GRK2 aptamer HTS: 2.0; JMJD2C inh: 6.0; Lipid droplet: 11.8
